How the values were obtained:
[1] = biological target: T1, Amine oxidase [flavin-containing] B (Bos taurus, UniProt P56560); assay: Inactivation constant was determined against mitochondrial Monoamine oxidase B
T1 sequence (P56560 whole entry): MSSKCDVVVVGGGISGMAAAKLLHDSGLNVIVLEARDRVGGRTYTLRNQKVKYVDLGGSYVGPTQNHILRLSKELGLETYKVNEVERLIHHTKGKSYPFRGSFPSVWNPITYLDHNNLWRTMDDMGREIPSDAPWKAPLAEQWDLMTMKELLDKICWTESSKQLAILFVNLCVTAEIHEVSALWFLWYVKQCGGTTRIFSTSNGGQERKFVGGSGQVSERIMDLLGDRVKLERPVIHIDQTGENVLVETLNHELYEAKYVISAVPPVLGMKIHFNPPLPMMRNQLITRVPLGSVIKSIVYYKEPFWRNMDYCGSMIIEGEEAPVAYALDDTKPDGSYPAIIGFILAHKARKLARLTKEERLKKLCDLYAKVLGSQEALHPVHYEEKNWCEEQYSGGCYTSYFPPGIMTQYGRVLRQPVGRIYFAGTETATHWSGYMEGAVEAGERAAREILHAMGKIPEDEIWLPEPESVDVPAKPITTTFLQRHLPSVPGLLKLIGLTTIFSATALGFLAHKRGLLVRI
Method in brief: (§1)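 MAO B (20 μL of 2.6 mg/mL) was added to the amine hydrochloride at various concentrations, in 100 mM Tris pH 9.0 with 4% v/v DMSO. The mixture was incubated at 25 °C. At intervals an aliquot was diluted 1:50 into 1.0 mM benzylamine in the same buffer, and activity was read as the change in absorbance at 250 nm. Activity is expressed relative to a no-inactivator DMSO control. K_I and k_inact were derived by the Kitz–Wilson method.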

[2] = biological target: T1, Amine oxidase [flavin-containing] B; assay: Inhibition constant was evaluated against mitochondrial Monoamine oxidase B; method in brief: as §1
[3] = biological target: T1, Amine oxidase [flavin-containing] B; assay: K inact/KI against Monoamine oxidase B; method in brief: as §1

Row | kinact [1] [s⁻¹] | Ki [2] [µM] | kinact/KI [3] [M⁻¹ s⁻¹] | Structure (SMILES)
1 | 0.00055 | 170 | 3.17 | NCC12C3C4C5C3C1C5C42 (centres undefined)
2 | 0.0125 | 120 | 105 | NCC12C3C4C1C1C2C3C41c1ccccc1 (centres undefined)
3 | 0.00467 | 260 | 18.3 | NCC12C3C4C1C1C2C3C41C1CC1 (centres undefined)

Reference: ChEMBL document CHEMBL1129988, “4-substituted cubylcarbinylamines: a new class of mechanism-based monoamine oxidase B inactivators” (J Med Chem, 1997)
